# Published values from different studies.
# Compare with care: the assays were run in different laboratories.
Compound,target or system,assay,system,setting,measurement,result
CC(C(=O)n1nnc2ccccc21)c1cccc(C(OC(=O)n2nnc3ccccc32)c2ccccc2)c1 (stereo not shown),CCRF-CEM,cell growth or viability,,72 h,IC50,67 µM
N.N.[Cl][Pt][Cl],PK-59,"cell growth or viability, MTT",,24 h,IC50,2.66 µM
Nc1ccn(C[C@@H](CO)OCP(=O)(O)O)c(=O)n1,Cowpox virus,microbial growth,,,MIC50,22 µM
Nc1ccn(C[C@@H](CO)OCP(=O)(O)O)c(=O)n1,Cowpox virus,viral replication,,,IC50,30 µM
N#Cc1ccc(NC(=S)NN=Cc2ccc(O)cc2)cc1,CCRF-CEM,cell growth or viability,,72 h,IC50,107 µg/mL
CC(C)CN(C[C@@H](O)[C@H](Cc1ccccc1)NC(=O)O[C@H]1CO[C@H]2OCC[C@H]21)S(=O)(=O)c1ccc(N)cc1,Human immunodeficiency virus 1,viral replication,MT4,,IC50,0.0032 µM
COC(=O)c1cc(-c2cccc(NC(=O)NCc3ccccc3)c2)on1,Mycolicibacterium fortuitum,"microbial growth, broth dilution",ATCC6841,48 h,MIC,> 64 µg/mL
[H]/N=C(/N)N[C@H]1[C@H](O)[C@@H](O)[C@H](O[C@@H]2O[C@@H](C)[C@](O)(C=O)[C@H]2O[C@@H]2O[C@@H](CO)[C@H](O)[C@@H](O)[C@@H]2NC)[C@@H](N/C(N)=N\[H])[C@@H]1O,Mycolicibacterium fortuitum,microbial growth,ATCC6841,,MIC,50 µg/mL
CC(C(=O)N1CCCC1)c1cccc(C(OC(=O)N2CCCC2)c2ccccc2)c1 (stereo not shown),CCRF-CEM,cell growth or viability,,72 h,IC50,42 µM
NCC(=O)Nc1ccc(-n2nc(C(F)(F)F)cc2-c2ccc3c(ccc4ccccc43)c2)cc1,Human immunodeficiency virus 1,"viral replication, inhibitor",human PBMC,clinical isolate,IC90,2.25 µM
COC(=O)c1cc(-c2cccc(NC(=O)Nc3ccc(C(F)(F)F)cc3)c2)on1,Mycolicibacterium fortuitum,"microbial growth, broth dilution",ATCC6841,48 h,MIC,> 64 µg/mL
CO[C@H]1/C=C/O[C@@]2(C)Oc3c(C)c(O)c4c(O)c(c(/C=N/N5CCN(C)CC5)c(O)c4c3C2=O)NC(=O)/C(C)=C\C=C\[C@H](C)[C@H](O)[C@@H](C)[C@@H](O)[C@@H](C)[C@H](OC(C)=O)[C@@H]1C,Mycolicibacterium fortuitum,microbial growth,ATCC6841,,MIC,3.1 to 6.2 µg/mL
COC(=O)c1cc(-c2cccc(NC(=S)Nc3ccccc3Cl)c2)on1,Mycolicibacterium fortuitum,"microbial growth, broth dilution",ATCC6841,48 h,MIC,> 64 µg/mL
N#Cc1ccc(NC(=S)NN=Cc2ccccc2)cc1,CCRF-CEM,cell growth or viability,,72 h,IC50,83 µg/mL
CO[C@H]1/C=C/O[C@@]2(C)Oc3c(C)c(O)c4c(O)c(c(/C=N/N5CCN(C)CC5)c(O)c4c3C2=O)NC(=O)/C(C)=C\C=C\[C@H](C)[C@H](O)[C@@H](C)[C@@H](O)[C@@H](C)[C@H](OC(C)=O)[C@@H]1C,Mycobacterium marinum,microbial growth,,5 days,MIC,< 0.78 µM
CCOC(=O)c1c(CSc2ccccc2)n(C)c2cc(Br)c(O)c(CN(C)C)c12,Cowpox virus,microbial growth,,,MIC50,> 37 µM
COC(=O)c1cc(-c2cccc(NC(=O)Nc3ccccc3F)c2)on1,Mycolicibacterium fortuitum,"microbial growth, broth dilution",ATCC6841,48 h,MIC,> 64 µg/mL
O=c1[nH]c(=O)n([C@H]2C[C@H](O)[C@@H](CO)O2)cc1/C=C/Br,Cowpox virus,microbial growth,,,MIC50,50 µM
COC(=O)c1cc(-c2cccc(NC(=S)Nc3ccc([N+](=O)[O-])cc3)c2)on1,Mycolicibacterium fortuitum,"microbial growth, broth dilution",ATCC6841,48 h,MIC,> 64 µg/mL
